# Target: T1, Recombinant human MAO-A (Homo sapiens, UniProt P21397)
# T1 sequence (P21397 1-527): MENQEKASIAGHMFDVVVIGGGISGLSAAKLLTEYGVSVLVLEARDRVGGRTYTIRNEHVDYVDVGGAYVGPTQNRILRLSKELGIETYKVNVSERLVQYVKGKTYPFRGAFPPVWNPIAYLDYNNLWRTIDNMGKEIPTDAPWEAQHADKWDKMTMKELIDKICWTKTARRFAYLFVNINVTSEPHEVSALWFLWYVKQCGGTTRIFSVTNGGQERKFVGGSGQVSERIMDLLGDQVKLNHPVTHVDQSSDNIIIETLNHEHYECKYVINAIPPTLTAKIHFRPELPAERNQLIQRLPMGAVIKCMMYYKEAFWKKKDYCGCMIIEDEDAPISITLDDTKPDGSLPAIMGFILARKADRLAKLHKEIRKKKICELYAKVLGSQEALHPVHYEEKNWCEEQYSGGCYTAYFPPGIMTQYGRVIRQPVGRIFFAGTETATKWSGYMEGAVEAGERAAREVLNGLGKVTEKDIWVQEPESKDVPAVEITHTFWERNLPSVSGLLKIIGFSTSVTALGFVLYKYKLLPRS
# Assay: MAO-A inhibition enzyme assay
# Assay type: biochemical
# Settings: not given
row,Structure (SMILES),IC50
1,O=C(NN=Cc1ccc(Cl)cc1)c1ccccc1 [ACH1],> 40 µM
2,O=C(NN=Cc1ccc(Br)cc1)c1ccccc1 [ACH2],> 40 µM
3,O=C(NN=Cc1ccc(F)cc1)c1ccccc1 [ACH3],> 40 µM
4,O=C(NN=Cc1ccc(Cl)cc1)c1ccc(Cl)cc1 [ACH4],> 40 µM
5,O=C(NN=Cc1ccc(Br)cc1)c1ccc(Cl)cc1 [ACH5],> 40 µM
6,O=C(NN=Cc1ccc(F)cc1)c1ccc(Cl)cc1 [ACH6],> 40 µM
7,O=C(NN=Cc1ccccc1)c1ccc(Cl)cc1 [ACH7],> 40 µM
8,O=C(NN=Cc1ccc(Cl)cc1)c1ccc(Br)cc1 [ACH8],20.2 ± 0.57 µM
9,O=C(NN=Cc1ccc(Br)cc1)c1ccc(Br)cc1 [ACH9],> 40 µM
10,O=C(NN=Cc1ccc(F)cc1)c1ccc(Br)cc1 [ACH10],23.4 ± 0.56 µM
11,O=C(NN=Cc1ccccc1)c1ccc(Br)cc1 [ACH11],> 40 µM
12,O=C(NN=Cc1ccc(Cl)cc1)c1ccc(F)cc1 [ACH12],4.85 ± 0.83 µM
13,O=C(NN=Cc1ccc(Br)cc1)c1ccc(F)cc1 [ACH13],11.6 ± 0.07 µM
14,O=C(NN=Cc1ccc(F)cc1)c1ccc(F)cc1 [ACH14],19.6 ± 1.41 µM

# Same assay, conditions: read-out: residual activities at 10 μM (%) MAO-A
row,Structure (SMILES),remaining activity at 10 µM
1,O=C(NN=Cc1ccc(Cl)cc1)c1ccccc1 [ACH1],96 ± 8.49%
2,O=C(NN=Cc1ccc(Br)cc1)c1ccccc1 [ACH2],131 ± 2.9%
3,O=C(NN=Cc1ccc(F)cc1)c1ccccc1 [ACH3],109 ± 7.07%
4,O=C(NN=Cc1ccc(Cl)cc1)c1ccc(Cl)cc1 [ACH4],92.1 ± 1.86%
5,O=C(NN=Cc1ccc(Br)cc1)c1ccc(Cl)cc1 [ACH5],70.6 ± 4.16%
6,O=C(NN=Cc1ccc(F)cc1)c1ccc(Cl)cc1 [ACH6],117 ± 1.86%
7,O=C(NN=Cc1ccccc1)c1ccc(Cl)cc1 [ACH7],127 ± 3.48%
8,O=C(NN=Cc1ccc(Cl)cc1)c1ccc(Br)cc1 [ACH8],59.6 ± 3.12%
9,O=C(NN=Cc1ccc(Br)cc1)c1ccc(Br)cc1 [ACH9],101 ± 1.86%
10,O=C(NN=Cc1ccc(F)cc1)c1ccc(Br)cc1 [ACH10],61.8 ± 6.24%
11,O=C(NN=Cc1ccccc1)c1ccc(Br)cc1 [ACH11],102 ± 4.64%
12,O=C(NN=Cc1ccc(Cl)cc1)c1ccc(F)cc1 [ACH12],37.6 ± 2.24%
13,O=C(NN=Cc1ccc(Br)cc1)c1ccc(F)cc1 [ACH13],38.5 ± 5.44%
14,O=C(NN=Cc1ccc(F)cc1)c1ccc(F)cc1 [ACH14],63.8 ± 1.76%

# Target: T2, Recombinant human MAO-B (Homo sapiens, UniProt P27338)
# T2 sequence (P27338 1-520): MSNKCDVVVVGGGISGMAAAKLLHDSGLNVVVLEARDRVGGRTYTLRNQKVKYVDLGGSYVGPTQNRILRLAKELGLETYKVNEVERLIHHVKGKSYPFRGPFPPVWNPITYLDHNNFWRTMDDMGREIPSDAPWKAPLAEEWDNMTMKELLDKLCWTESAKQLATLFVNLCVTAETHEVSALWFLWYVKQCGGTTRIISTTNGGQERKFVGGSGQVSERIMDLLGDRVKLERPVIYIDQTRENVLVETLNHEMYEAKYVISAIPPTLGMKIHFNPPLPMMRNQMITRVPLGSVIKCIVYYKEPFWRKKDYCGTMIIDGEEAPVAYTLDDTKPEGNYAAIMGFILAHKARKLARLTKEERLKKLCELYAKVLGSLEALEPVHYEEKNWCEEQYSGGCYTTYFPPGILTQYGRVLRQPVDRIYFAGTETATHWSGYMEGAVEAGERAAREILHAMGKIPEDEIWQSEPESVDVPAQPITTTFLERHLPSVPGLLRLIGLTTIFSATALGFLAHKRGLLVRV
# Assay: MAO-B inhibition enzyme assay
# Assay type: biochemical
# Settings: not given
row,Structure (SMILES),IC50
1,O=C(NN=Cc1ccc(Cl)cc1)c1ccccc1 [ACH1],0.36 ± 0.04 µM
2,O=C(NN=Cc1ccc(Br)cc1)c1ccccc1 [ACH2],1.65 ± 0.21 µM
3,O=C(NN=Cc1ccc(F)cc1)c1ccccc1 [ACH3],0.22 ± 0.02 µM
4,O=C(NN=Cc1ccc(Cl)cc1)c1ccc(Cl)cc1 [ACH4],0.37 ± 0.006 µM
5,O=C(NN=Cc1ccc(Br)cc1)c1ccc(Cl)cc1 [ACH5],1.54 ± 0.04 µM
6,O=C(NN=Cc1ccc(F)cc1)c1ccc(Cl)cc1 [ACH6],8 ± 0.037 µM
7,O=C(NN=Cc1ccccc1)c1ccc(Cl)cc1 [ACH7],12.8 ± 0.026 µM
8,O=C(NN=Cc1ccc(Cl)cc1)c1ccc(Br)cc1 [ACH8],0.2 ± 0.09 µM
9,O=C(NN=Cc1ccc(Br)cc1)c1ccc(Br)cc1 [ACH9],> 40 µM
10,O=C(NN=Cc1ccc(F)cc1)c1ccc(Br)cc1 [ACH10],0.14 ± 0.011 µM
11,O=C(NN=Cc1ccccc1)c1ccc(Br)cc1 [ACH11],5.2 ± 0.056 µM
12,O=C(NN=Cc1ccc(Cl)cc1)c1ccc(F)cc1 [ACH12],5.6 ± 0.1 µM
13,O=C(NN=Cc1ccc(Br)cc1)c1ccc(F)cc1 [ACH13],0.18 ± 0.01 µM
14,O=C(NN=Cc1ccc(F)cc1)c1ccc(F)cc1 [ACH14],0.15 ± 0.02 µM

# Same assay, conditions: IC50 for MAO-A / IC50 for MAO-B
row,Structure (SMILES),SI (selectivity index)
1,O=C(NN=Cc1ccc(Cl)cc1)c1ccc(Cl)cc1 [ACH4],> 108.11
2,O=C(NN=Cc1ccc(Br)cc1)c1ccc(Cl)cc1 [ACH5],> 25.97
3,O=C(NN=Cc1ccc(F)cc1)c1ccc(Cl)cc1 [ACH6],> 5.00
4,O=C(NN=Cc1ccccc1)c1ccc(Cl)cc1 [ACH7],> 3.13
5,O=C(NN=Cc1ccc(Cl)cc1)c1ccc(Br)cc1 [ACH8],101.10
6,O=C(NN=Cc1ccc(F)cc1)c1ccc(Br)cc1 [ACH10],167.29
7,O=C(NN=Cc1ccccc1)c1ccc(Br)cc1 [ACH11],> 7.69
8,O=C(NN=Cc1ccc(Cl)cc1)c1ccc(F)cc1 [ACH12],0.87
9,O=C(NN=Cc1ccc(Br)cc1)c1ccc(F)cc1 [ACH13],64.44
10,O=C(NN=Cc1ccc(F)cc1)c1ccc(F)cc1 [ACH14],130.47

# Same assay, conditions: read-out: residual activities at 10 μM (%) MAO-B
row,Structure (SMILES),remaining activity at 10 µM
1,O=C(NN=Cc1ccc(Cl)cc1)c1ccccc1 [ACH1],10.7 ± 2.52%
2,O=C(NN=Cc1ccc(Br)cc1)c1ccccc1 [ACH2],30.2 ± 0.95%
3,O=C(NN=Cc1ccc(F)cc1)c1ccccc1 [ACH3],7.08 ± 1.25%
4,O=C(NN=Cc1ccc(Cl)cc1)c1ccc(Cl)cc1 [ACH4],20.2 ± 1.68%
5,O=C(NN=Cc1ccc(Br)cc1)c1ccc(Cl)cc1 [ACH5],35.8 ± 1.88%
6,O=C(NN=Cc1ccc(F)cc1)c1ccc(Cl)cc1 [ACH6],46.4 ± 1.68%
7,O=C(NN=Cc1ccccc1)c1ccc(Cl)cc1 [ACH7],43.5 ± 4.56%
8,O=C(NN=Cc1ccc(Cl)cc1)c1ccc(Br)cc1 [ACH8],18.3 ± 3.45%
9,O=C(NN=Cc1ccc(Br)cc1)c1ccc(Br)cc1 [ACH9],98.2%
10,O=C(NN=Cc1ccc(F)cc1)c1ccc(Br)cc1 [ACH10],11.7 ± 1.42%
11,O=C(NN=Cc1ccccc1)c1ccc(Br)cc1 [ACH11],39 ± 5.61%
12,O=C(NN=Cc1ccc(Cl)cc1)c1ccc(F)cc1 [ACH12],33.8%
13,O=C(NN=Cc1ccc(Br)cc1)c1ccc(F)cc1 [ACH13],-50.9%
14,O=C(NN=Cc1ccc(F)cc1)c1ccc(F)cc1 [ACH14],-14.4%

# Target: T2, Recombinant human MAO-B
# Assay: MAO-B enzyme kinetics
# Assay type: biochemical
# Settings: not given
# In short: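 Recombinant human MAO-B in 50 mM sodium phosphate (pH 7.2), 25 °C, 30 min. Benzylamine was the substrate, tested at five concentrations, and product formation was followed continuously as absorbance change at 250 nm. Reactions were started by adding substrate to the enzyme mixture, with three inhibitor conditions per test compound. Inhibition type came from Lineweaver–Burk plots and Ki from secondary plots.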
row,Structure (SMILES),Ki
1,O=C(NN=Cc1ccc(F)cc1)c1ccc(Br)cc1 [ACH10],0.097 ± 0.0021 µM
2,O=C(NN=Cc1ccc(F)cc1)c1ccc(F)cc1 [ACH14],0.1 ± 0.038 µM

# Same assay, conditions: Lineweaver-Burk plot
row,Structure (SMILES),type of MAO-B inhibition
1,O=C(NN=Cc1ccc(F)cc1)c1ccc(Br)cc1 [ACH10],competitive MAO-B inhibitors
2,O=C(NN=Cc1ccc(F)cc1)c1ccc(F)cc1 [ACH14],competitive MAO-B inhibitors

# Target: T2, Recombinant human MAO-B
# Assay: Reversibility of MAO-B inhibition by dialysis
# Assay type: biochemical
# Settings: dialysis method
row,Structure (SMILES),reversibility of MAO-B inhibition
1,O=C(NN=Cc1ccc(F)cc1)c1ccc(Br)cc1 [ACH10],reversible inhibitors of MAO-B
2,O=C(NN=Cc1ccc(F)cc1)c1ccc(F)cc1 [ACH14],reversible inhibitors of MAO-B

# System: not listed separately
# Assay: BBB permeability assay
# Assay type: in vitro ADME
# Settings: PAMPA
# In short: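 Passive BBB permeation is estimated with a non-cell PAMPA: a filter membrane (0.45 µm pore, 125 µm thick) soaked in n-dodecane sits between donor and acceptor wells. Test compound stocks (10 mM in DMSO, kept at 0 °C) are diluted in buffer to final 1, 0.1 and 0.01 mM, with DMSO below 1% (v/v). Pe is calculated from donor and receptor absorbance, filter area (0.45 cm²), compartment volumes and time.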
row,Structure (SMILES),Papp
1,O=C(NN=Cc1ccc(F)cc1)c1ccc(Br)cc1 [ACH10],5.12 ×10⁻⁶ cm/s
2,O=C(NN=Cc1ccc(F)cc1)c1ccc(F)cc1 [ACH14],4.98 ×10⁻⁶ cm/s

# Same assay, conditions: PAMPA effective permeability
row,Structure (SMILES),Pe (cm/s)
1,"C#CCN(C)[C@H](C)Cc1ccccc1 [selegiline, reference compound]",5.69 ± 0.04 cm/s

# Same assay, conditions: PAMPA, class from Pe
row,Structure (SMILES),prediction (BBB permeation)
1,O=C(NN=Cc1ccc(F)cc1)c1ccc(Br)cc1 [ACH10],CNS+ (Pe > 4.00 × 10^–6 cm/s: CNS+ (high permeation))
2,O=C(NN=Cc1ccc(F)cc1)c1ccc(F)cc1 [ACH14],CNS+ (Pe > 4.00 × 10^–6 cm/s: CNS+ (high permeation))
3,"C#CCN(C)[C@H](C)Cc1ccccc1 [selegiline, reference compound]",CNS+ (Pe > 4.00 × 10^–6 cm/s: CNS+ (high permeation))
